The list is not random: actives were taken first. Their share in the collection is about 1.9%.
Rin1-Abl PPI inh: human Rin1-Abl interaction inhibition; AID 588664; 0.4% of 360,000 active; P00519+Q13671; TR-FRET Rin1/Abl binding, biochemical; inhibition, % at 7.35 µM; in the data active = inhibition above about 5%, passing the limit was not always enough
NadD block: NadD (S. aureus) enzyme inhibition | AID 602399 | purified NadD enzyme, colorimetric absorbance read-out | 0.78% of 360,000 active | inhibition, % at 20 µM; in the data active = inhibition above about 26%
Xi reactivation: reactivates the inactive X chromosome in mouse fibroblasts; 0.055% of 360,000 active; AID 743238; XiGFP mouse fibroblasts, % GFP-positive cells imaging, 3 d; cells co-treated with 5-aza-dC sensitizer; scaled so ellipticine positive control = 100%; activation, % at 7.58 µM;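 active = mean normalized replicate activation at least 10% and every replicate at or above 10%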;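 note: 0% = median of on-plate neutral control wells and 100% = ellipticine 6 µM median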
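Assay system: SV40-immortalized XiGFP fibroblast cells, line 68-5-11; buffer or medium: DMEM plus 5-aza-dC sensitizer; compound: one concentration, pinned; timing: compounds 3 days, fix/stain 15 min at room temperature; benchmarks: positive control ellipticine, 6 µM final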
Rpn11 inh: blocks the human proteasome subunit Rpn11 | human 26S proteasome, Ub4-pepOG fluorescence polarization; 20S core pre-blocked with epoxomicin | O00487 | 0.59% of 360,000 active | inhibition, % at 20 µM;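 active = inhibition at 20 µM, scaled to each plate's controls, above about 33%, limit read from the data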
ABHD5 PLIN5 PPI: ABHD5-PLIN5 protein interaction inhibition | 0.78% of 360,000 active | inhibition, % at 4 µM | Split G. princeps luciferase complementation, luminescence, 4 h | AID 602281;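 active = inhibition above the mean inhibition across every tested compound plus 3 SD, cut at about 22% in these data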;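 note: 0% = DMSO only wells and the 100% control is not disclosed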
Target sequence (Q00G26 whole entry, looked up): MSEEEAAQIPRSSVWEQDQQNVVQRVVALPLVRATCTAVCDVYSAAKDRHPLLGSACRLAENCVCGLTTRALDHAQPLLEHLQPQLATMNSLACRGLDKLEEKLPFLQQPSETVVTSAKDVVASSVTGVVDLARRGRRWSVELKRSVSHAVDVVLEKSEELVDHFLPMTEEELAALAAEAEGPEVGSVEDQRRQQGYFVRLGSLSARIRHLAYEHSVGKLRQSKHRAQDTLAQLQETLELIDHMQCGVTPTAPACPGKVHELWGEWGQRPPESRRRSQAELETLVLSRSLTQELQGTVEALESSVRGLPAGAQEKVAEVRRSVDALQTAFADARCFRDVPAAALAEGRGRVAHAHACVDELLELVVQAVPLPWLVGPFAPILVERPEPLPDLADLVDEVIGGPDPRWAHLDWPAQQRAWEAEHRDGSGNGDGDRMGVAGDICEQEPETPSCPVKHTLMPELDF
Target sequence (Q8WTS1 whole entry, looked up): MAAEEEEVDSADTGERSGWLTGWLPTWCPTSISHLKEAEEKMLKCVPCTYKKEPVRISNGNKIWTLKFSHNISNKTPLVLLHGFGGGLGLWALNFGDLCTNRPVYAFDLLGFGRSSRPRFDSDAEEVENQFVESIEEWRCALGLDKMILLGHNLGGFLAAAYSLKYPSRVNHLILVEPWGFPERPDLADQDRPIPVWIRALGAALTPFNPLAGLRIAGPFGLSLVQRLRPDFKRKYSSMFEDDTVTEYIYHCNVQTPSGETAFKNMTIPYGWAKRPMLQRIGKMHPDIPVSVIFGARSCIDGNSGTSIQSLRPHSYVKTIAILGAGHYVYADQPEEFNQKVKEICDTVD
Rpn11 confirm: Rpn11 inhibition confirmation, single concentration; AID 602318; inhibition, % at 20 µM; purified human 26S proteasome, Ub4-pepOG fluorescence polarization; proteasome pretreated with epoxomicin; shares compounds with Rpn11 inh; 29% of 1,900 active
MMP-2 counter: MMP-2 (human) inhibition counter-screen. inhibition, % at 20 µM. 4% of 1,900 active. recombinant MMP-2, FRET peptide cleavage fluorescence. AID 602330. shares compounds with Rpn11 inh;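 note: human MMP-2 activated beforehand with APMA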
Thrombin FP: thrombin (bovine) inhibition counter-screen; shares compounds with Rpn11 inh; bovine thrombin cleavage of Ub4-pepOG, fluorescence polarization; inhibition, % at 20 µM; 13% of 1,900 active;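 active = mean inhibition at least 40% at 20 µM, or signal 3 deviations below plate average, so some actives read negative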;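 note: plate controls were thrombin with DMSO for no effect and buffer wells lacking thrombin for full effect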
* = called active by the depositor. Cut-off read from the data, not from the text of the source, unless noted: active = inhibition above about 40%; inactive = the rest.

`COc1ccc(CNC(=O)N(C)C[C@H]2OCc3ccccc3-c3ccccc3C(=O)N([C@@H](C)CO)C[C@@H]2C)cc1` gave Xi reactivation 0.
For CC(C)(C)c1cc(C(F)(F)F)c(C#N)c(=O)[nH]1 the results were Rin1-Abl PPI inh -4, NadD block 1, Rpn11 inh 65*, ABHD5 PLIN5 PPI 8, Rpn11 confirm 5, MMP-2 counter -22 and Thrombin FP 4.
For C[C@@H]1CCCCO[C@@H](CN(C)C(=O)Nc2ccc3c(c2)OCO3)[C@H](C)CN([C@H](C)CO)C(=O)c2cc(N(C)C)ccc2O1 the results were Xi reactivation -1.
For CCOC(=O)c1cc2c(=Cc3ccc(N(C)C)cc3)c3ccccc3n2[n+]1C the results were Rin1-Abl PPI inh -8, NadD block 0, Xi reactivation 0, Rpn11 inh 43*, ABHD5 PLIN5 PPI 6, Rpn11 confirm 27, MMP-2 counter -48 and Thrombin FP 18.
For COc1ccc2c3c(n(C)c2c1)[C@@H](CO)N(C(C)=O)CC31CN(C(=O)c2ccccc2)C1 the results were Xi reactivation 0.
CC(C)Nc1nc(-c2ccccc2F)c2sc(-c3ccccc3)cc2n1 was read as Rin1-Abl PPI inh -7, NadD block 4, Xi reactivation 0, Rpn11 inh 11 and ABHD5 PLIN5 PPI -3.
`NC(=O)C(=O)N/N=C/c1c2ccccc2cc2ccccc12` gave Rin1-Abl PPI inh -7, NadD block 3, Xi reactivation 0, Rpn11 inh 41*, ABHD5 PLIN5 PPI 4, Rpn11 confirm 12, MMP-2 counter -31 and Thrombin FP -9.
For COc1ccccc1Cc1c(-c2ccc(C)cc2)nc2ccc(Cl)cn12 the results were Rin1-Abl PPI inh 2, NadD block 10, Xi reactivation 0, Rpn11 inh 13 and ABHD5 PLIN5 PPI -6.
Cc1ccc(C23CC4CC(CC(NC(=O)NCCN(C)C)(C4)C2)C3)cc1 was read as Rin1-Abl PPI inh -5, NadD block -10, Rpn11 inh 0 and ABHD5 PLIN5 PPI 14.
COc1ccc(N2CCc3c(C)nc4c(OC)cccc4c32)cc1 was read as Rin1-Abl PPI inh -13, NadD block 1, Xi reactivation 1, Rpn11 inh 43*, ABHD5 PLIN5 PPI 1, Rpn11 confirm -15, MMP-2 counter -25 and Thrombin FP -2.
`CCCCCCCCCCCCCCCC[N+](C)(C)Cc1ccc(F)cc1` gave Rin1-Abl PPI inh 2, NadD block 13, Xi reactivation 0, Rpn11 inh 63*, ABHD5 PLIN5 PPI 16, Rpn11 confirm 88*, MMP-2 counter -23 and Thrombin FP 4.
For Cc1ccc(S(=O)(=O)N(C)C[C@H]2Oc3ccc(NS(=O)(=O)c4cn(C)cn4)cc3CC(=O)N([C@H](C)CO)C[C@H]2C)cc1 the results were Xi reactivation -1.
Cc1occc1C(=O)/C(C#N)=C/c1ccc(O)c(Br)c1 was read as Rin1-Abl PPI inh 1, NadD block 0, Xi reactivation 0, Rpn11 inh 143*, ABHD5 PLIN5 PPI 12, Rpn11 confirm 116*, MMP-2 counter -24 and Thrombin FP 101*.
`COc1ccc(C)cc1-n1c(SCC(=O)NC2CC2)nc2ccccc2c1=O` gave Rin1-Abl PPI inh 0, NadD block 1, Xi reactivation 0, Rpn11 inh 6 and ABHD5 PLIN5 PPI -2.
For Cc1ccc(-c2ccc(/C=C3\SC(N4CCOCC4)=NC3=O)o2)cc1 the results were Rin1-Abl PPI inh -9, NadD block -5, Xi reactivation 0, Rpn11 inh 60*, ABHD5 PLIN5 PPI 13, Rpn11 confirm 48*, MMP-2 counter 4 and Thrombin FP 34.
For Cc1cc(/C=C2\C(=N)N3C(SCc4ccccc4)=NSC3=NC2=O)c(C)n1Cc1ccccc1 the results were Rin1-Abl PPI inh 0, NadD block 31*, Rpn11 inh 44*, ABHD5 PLIN5 PPI 3, Rpn11 confirm -1, MMP-2 counter -28 and Thrombin FP -36.
COc1ccc(-n2nc3c(N4CCC(C(=O)NCc5ccccc5C)CC4)nnc(C)c3c2C)cc1 was read as Rin1-Abl PPI inh -4, NadD block 5, Rpn11 inh 74*, ABHD5 PLIN5 PPI 16, Rpn11 confirm 34, MMP-2 counter -331 and Thrombin FP 17.
Screening COc1ccc(C(=O)CSc2nnc(NC(=O)C3CC(=O)N(c4ccccc4)C3)s2)cc1 (stereo not drawn) returned Rin1-Abl PPI inh 2, NadD block 9, Xi reactivation 0, Rpn11 inh 44*, ABHD5 PLIN5 PPI -1, Rpn11 confirm 13, MMP-2 counter 2 and Thrombin FP -4.
`COCC#Cc1ccc2c(c1)O[C@@H](CN(C)S(=O)(=O)c1ccc(F)cc1)[C@H](C)CN([C@@H](C)CO)S2(=O)=O` gave Xi reactivation -1.
`COc1ccc(OCC(=O)Nc2cc(-c3nn4c(C)nnc4s3)ccc2C)cc1` gave Rin1-Abl PPI inh 0, NadD block 0, Xi reactivation 0, Rpn11 inh 51*, ABHD5 PLIN5 PPI 3, Rpn11 confirm 19, MMP-2 counter -20 and Thrombin FP -4.
For CCN(CC)S(=O)(=O)c1cccc(NC(=O)COc2ccc(C#N)cc2OC)c1 the results were Rin1-Abl PPI inh -3, NadD block -2, Rpn11 inh -2 and ABHD5 PLIN5 PPI -5.
For O=C(O)C(Cc1ccccc1)N1C(=O)/C(=C/C=C/c2ccco2)SC1=S (stereo not drawn) the results were Rin1-Abl PPI inh 7, NadD block 27, Xi reactivation 0, Rpn11 inh 175*, ABHD5 PLIN5 PPI 0, Rpn11 confirm 178*, MMP-2 counter 36 and Thrombin FP 53*.
Screening COc1ccccc1C#Cc1cnc2c(c1)C(=O)N([C@@H](C)CO)C[C@@H](C)[C@H](CN(C)S(=O)(=O)c1cn(C)cn1)O2 returned Xi reactivation 0.
Screening CCOc1ccccc1-n1c(SCC(=O)N2CCCc3ccccc32)nnc1-c1cccnc1 returned Rin1-Abl PPI inh 2, NadD block -3, Xi reactivation 0, Rpn11 inh 12 and ABHD5 PLIN5 PPI 6.
CCCNC(=O)N1C[C@H]2[C@@H](c3ccccc31)[C@@H](CO)N2CC1CCCCC1 was read as Xi reactivation 0.

Compound activity deposited in PubChem by several laboratories.
